The target in test [1] is ALK tyrosine kinase receptor (Homo sapiens) (UniProt Q9UM73). Description: Inhibition of ALK (unknown origin) at 10 uM after 30 mins by fluorescence assay. An outline of the steps:
(§1)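 Single 10 μM test. Enzyme preincubated with compound in Hepes/Tris pH 7.4, EGTA/Tris, MgCl2, DTT, 0.008 % Tween 20. Substrate peptide and ATP added; 30 min at room temperature. Stopped with EDTA; europium-labelled anti-phospho PT66 antibody added, TR-FRET read after 60 min. Percent inhibition versus control enzyme activity; no-enzyme basal control; duplicate.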

Test [2] concerns the target RAC-alpha serine/threonine-protein kinase (Homo sapiens) (UniProt P31749). Description: Inhibition of AKT1 (unknown origin) at 10 uM after 30 mins by fluorescence assay. An outline of the steps: as §1
Test [3] deals with Aorta. Description: Antiangiogenic activity in Sprague-Dawley rat aortic rings assessed as inhibition of microvessel outgrowth at 10 uM after 6 days by matrigel assay. In kind it is functional. The note with it: 144 h. Summed up: (§2)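 Aortas from 8–10-week-old male Sprague Dawley rats cleaned of fibroadipose tissue, cut into 1-mm rings, embedded between two Matrigel layers. Compound or vehicle (0.5 % DMSO) added every other day for 6 days; imaged day 7 (×200). Sprouting area quantified as pixels versus vehicle; mean ± SD, three independent experiments.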

The subject of test [4] is Aorta. In words: Antiangiogenic activity in Sprague-Dawley rat aortic rings assessed as inhibition of microvessel outgrowth at 1 uM after 6 days by matrigel assay. In kind it is functional. The settings on record: 144 h. An outline of the steps: as §2
Test [5] concerns Aorta. Description: Antiangiogenic activity in Sprague-Dawley rat aortic rings assessed as reduction of microvessel outgrowth after 6 days by matrigel assay. In kind it is functional, tissue-based. An outline of the steps: as §2
The test system of test [6] is Aorta. Description: Antiangiogenic activity in Sprague-Dawley rat aortic rings assessed as inhibition of microvessel outgrowth at 50 uM after 6 days by matrigel assay. In kind it is functional. The settings on record: 144 h. An outline of the steps: as §2
Test [7] concerns HUVEC. In words: Antiangiogenic activity in HUVEC assessed as inhibition of tube formation at 10 uM after 6 hrs by matrigel assay. In kind it is functional. The note with it: Homo sapiens. Summed up: (§3)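 HUVECs seeded at 40,000 cells/well on Matrigel (gelled 30 min, 37 °C) in M199 with 5 % FBS plus compound or vehicle (0.5 % DMSO); 6 h at 37 °C, 5 % CO2. Tubes photographed by phase-contrast (×200); tube area measured as pixels and compared with vehicle. Mean ± SD of three independent experiments.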

In test [8] the test system is HUVEC. Description: Antiangiogenic activity in HUVEC assessed as inhibition of tube formation at 50 uM after 6 hrs by matrigel assay. In kind it is functional. The note with it: Homo sapiens. Summed up: as §3
Another test relates to PC-3. In words: Antiproliferative activity against human PC3 cells after 48 hrs by MTT assay. The settings on record: PC-3, 48 h. In kind it is functional, cell-based. An outline of the steps:
(§4)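 Cells kept in RPMI 1640 with 10 % FBS at 37 °C, 5 % CO2. Seeded 5,000/well, allowed 4 h, then exposed to serial dilutions for 48 h. MTT added for the last 4 h; formazan dissolved in DMSO, absorbance at 570 nm.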

The subject of a further test is HCT-116. Description: Antiproliferative activity against human HCT116 cells after 48 hrs by MTT assay. In kind it is functional, cell-based. The note with it: HCT-116, 48 h. An outline of the steps: as §4
Another test deals with MDA-MB-231. Description: Antiproliferative activity against human MDA-MB-231 cells after 48 hrs by MTT assay. In kind it is functional, cell-based. The note with it: MDA-MB-231, 48 h. An outline of the steps: as §4

Chain of ALK tyrosine kinase receptor (Homo sapiens) (Q9UM73 19-1620 limits assumed): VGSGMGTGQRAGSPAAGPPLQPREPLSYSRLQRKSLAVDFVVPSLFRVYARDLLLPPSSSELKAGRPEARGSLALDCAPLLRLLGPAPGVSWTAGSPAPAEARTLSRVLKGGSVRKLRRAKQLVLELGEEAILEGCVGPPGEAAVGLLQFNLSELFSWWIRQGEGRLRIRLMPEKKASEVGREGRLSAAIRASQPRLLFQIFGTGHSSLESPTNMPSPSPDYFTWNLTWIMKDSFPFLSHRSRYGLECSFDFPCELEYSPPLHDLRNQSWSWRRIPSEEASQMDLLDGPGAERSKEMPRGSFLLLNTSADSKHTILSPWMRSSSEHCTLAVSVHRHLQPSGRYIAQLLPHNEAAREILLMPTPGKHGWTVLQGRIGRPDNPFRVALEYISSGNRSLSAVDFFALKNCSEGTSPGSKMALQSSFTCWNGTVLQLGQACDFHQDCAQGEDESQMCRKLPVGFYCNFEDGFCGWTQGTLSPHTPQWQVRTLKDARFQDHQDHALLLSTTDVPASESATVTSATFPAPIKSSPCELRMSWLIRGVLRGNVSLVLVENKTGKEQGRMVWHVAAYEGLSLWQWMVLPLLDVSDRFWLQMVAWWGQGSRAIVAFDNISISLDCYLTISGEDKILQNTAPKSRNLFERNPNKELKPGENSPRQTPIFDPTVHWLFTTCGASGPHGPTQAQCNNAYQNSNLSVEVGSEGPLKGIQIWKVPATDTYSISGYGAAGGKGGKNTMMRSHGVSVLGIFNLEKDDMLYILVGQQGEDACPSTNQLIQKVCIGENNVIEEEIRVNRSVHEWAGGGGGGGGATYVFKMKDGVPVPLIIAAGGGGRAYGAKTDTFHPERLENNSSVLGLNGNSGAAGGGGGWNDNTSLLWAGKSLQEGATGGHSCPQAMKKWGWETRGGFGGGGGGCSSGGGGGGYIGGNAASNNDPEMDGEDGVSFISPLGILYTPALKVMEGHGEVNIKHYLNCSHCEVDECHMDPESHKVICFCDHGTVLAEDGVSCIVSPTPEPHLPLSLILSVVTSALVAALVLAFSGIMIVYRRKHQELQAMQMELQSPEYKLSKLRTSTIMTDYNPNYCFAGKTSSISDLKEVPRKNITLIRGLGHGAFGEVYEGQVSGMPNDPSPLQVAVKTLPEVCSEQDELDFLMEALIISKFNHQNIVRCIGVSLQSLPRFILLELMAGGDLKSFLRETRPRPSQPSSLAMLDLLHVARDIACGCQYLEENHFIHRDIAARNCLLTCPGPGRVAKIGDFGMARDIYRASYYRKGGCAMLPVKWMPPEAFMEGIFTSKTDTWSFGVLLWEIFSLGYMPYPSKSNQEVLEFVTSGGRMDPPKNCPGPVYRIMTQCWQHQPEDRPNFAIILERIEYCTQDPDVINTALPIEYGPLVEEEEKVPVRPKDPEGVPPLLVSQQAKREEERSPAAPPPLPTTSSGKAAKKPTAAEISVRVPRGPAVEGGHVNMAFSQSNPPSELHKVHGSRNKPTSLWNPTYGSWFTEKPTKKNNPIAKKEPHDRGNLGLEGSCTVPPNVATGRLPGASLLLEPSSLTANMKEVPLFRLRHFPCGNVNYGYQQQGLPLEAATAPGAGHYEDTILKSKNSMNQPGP
Chain of RAC-alpha serine/threonine-protein kinase (Homo sapiens) (P31749 whole entry): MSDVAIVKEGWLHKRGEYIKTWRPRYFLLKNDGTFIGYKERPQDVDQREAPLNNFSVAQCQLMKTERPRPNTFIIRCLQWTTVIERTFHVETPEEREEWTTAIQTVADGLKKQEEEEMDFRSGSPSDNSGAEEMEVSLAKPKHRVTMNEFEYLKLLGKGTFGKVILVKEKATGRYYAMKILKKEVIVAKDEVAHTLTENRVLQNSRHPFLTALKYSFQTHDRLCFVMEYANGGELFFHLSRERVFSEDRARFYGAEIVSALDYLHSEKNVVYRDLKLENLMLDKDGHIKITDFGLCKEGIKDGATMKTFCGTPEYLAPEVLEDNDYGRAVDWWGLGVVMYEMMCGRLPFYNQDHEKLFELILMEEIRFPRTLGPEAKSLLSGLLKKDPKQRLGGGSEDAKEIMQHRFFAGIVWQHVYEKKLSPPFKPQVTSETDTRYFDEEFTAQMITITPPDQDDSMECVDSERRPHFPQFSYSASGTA

On to `Cc1nnc(Sc2cc(NC(=O)c3ccc(Cl)cc3)c3ccccc3c2O)s1`, for which the inhibition in test [1] is 9.25%; in [2], 8.48%. The inhibition at 10 µM in the test on Aorta [3] stood at 23%; with HUVEC [7] it was 81%. Besides, the inhibition at 1 µM in the test with Aorta [4] came to 18%. For the same molecule, the Activity entry in the test with Aorta [5] was “Dose-dependent effect”. Further, the inhibition at 50 µM with Aorta [6] was 91%; with HUVEC [8] it was > 80%. For the same molecule, the results for the IC50 in the test on PC-3, in the test with HCT-116 and with MDA-MB-231 were 49.5 µM, > 100 µM and > 100 µM, respectively.

The record behind these values is ChEMBL document CHEMBL2390901, “Synthesis and biological evaluation of N-(4-hydroxy-3-mercaptonaphthalen-1-yl)amides as inhibitors of angiogenesis and tumor growth” (Eur J Med Chem, 2013).
